Screening data from PubChem BioAssay.
TNAP act hiacc: activators of human TNAP at high phosphate acceptor concentration; P05186; purified TNAP, CDP-star luminescence, 1 M DEA, 30 min; active compounds read high; 0 = EDTA background, 1 = DMSO-only activity; activation factor at 20 µM; AID 1136; 200,000 tested, under 10 active;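 active = activation factor at least 2 at 20 µM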
Target sequence (P05186 whole entry, looked up): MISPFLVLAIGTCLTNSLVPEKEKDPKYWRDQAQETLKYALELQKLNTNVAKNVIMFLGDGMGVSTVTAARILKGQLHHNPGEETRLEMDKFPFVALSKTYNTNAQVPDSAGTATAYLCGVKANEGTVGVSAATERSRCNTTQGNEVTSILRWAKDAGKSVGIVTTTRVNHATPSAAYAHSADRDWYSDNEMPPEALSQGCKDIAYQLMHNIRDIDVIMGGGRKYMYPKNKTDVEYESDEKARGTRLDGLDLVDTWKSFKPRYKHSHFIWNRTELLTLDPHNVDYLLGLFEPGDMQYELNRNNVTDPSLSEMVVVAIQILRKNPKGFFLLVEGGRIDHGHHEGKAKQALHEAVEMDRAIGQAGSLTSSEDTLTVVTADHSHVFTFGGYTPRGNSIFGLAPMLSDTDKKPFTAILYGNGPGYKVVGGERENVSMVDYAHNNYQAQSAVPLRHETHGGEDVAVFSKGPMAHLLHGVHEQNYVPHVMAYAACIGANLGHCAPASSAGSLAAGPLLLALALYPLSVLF
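Control set: EDTA negative control, DMSO positive control / Assay system: human TNAP / Quantity: TNAP 1/800 final / Evaluation: TNAP activation factor scaled between EDTA and DMSO control wells / Measured by: luminescent substrate turnover signal / Compound dosing: one dose, 20 µM / Times: 30 min enzyme reaction at room temperature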
TNAP inh noacc: TNAP (human) inhibition, acceptor-free conditions; P05186; purified TNAP, CDP-star luminescence, 30 min; inhibition, % at 20 µM; 200,000 tested, 0.26% active; AID 1012;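 active = tissue-nonspecific alkaline phosphatase inhibition above about 50% at 20 µM in the single-dose screen, limit read from the data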
TNF death inh: TNF-alpha cell death inhibition in Jurkat FADD-/- cells; Jurkat FADD-/- TNF necroptosis rescue, ATP luminescence, 24 h; 0 = TNF only, 100 = no-TNF cells; activation (protection from cell death), % at 10 µM; 220,000 tested, 0.068% active; AID 463075;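 active = activation, meaning protection from cell death, of at least 50% relative to plate controls; inactive = activation below 50%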;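 note: necroptosis triggered by 40 ng/mL TNF-alpha added together with compound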
TNAP inh hiacc: TNAP (human) inhibition, high acceptor; P05186; purified TNAP, CDP-star luminescence, 1 M DEA; AID 1135; 200,000 tested, 0.03% active; inhibition, % at 20 µM;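 active = over 50% inhibition of tissue-nonspecific alkaline phosphatase at 20 µM in the single-dose screen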
SDO1 yeast rescue: compounds rescuing growth of sdo1-depleted yeast, bone marrow failure model | S. cerevisiae sdo1-depleted JHY4D growth rescue, OD600 30 h; active compounds read high; pdr5 snq2 efflux-pump mutant strain | 140,000 tested, 0.21% active | z-score at 10 µM;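 active = z-score above 3 at both the 24 hr and the 30 hr optical density reads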
L929 necroptosis: blocks zVAD induced death of L929 cells; 220,000 tested, 0.38% active; L929 zVAD necroptosis rescue, ATP luminescence, 24 h; with zVAD 60 µM; viability rescue, % at 10 µM;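 active = activation, scaled between plate controls, above about 75%, limit read from the data; inactive = activation under that limit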
Numbers stand for hits; 0 = inactive; - = no result shown. Hits are enriched below; roughly 0.81% of the tested compounds scored in any of these assays.

SMILES	TNAP act hiacc	TNAP inh noacc	TNF death inh	TNAP inh hiacc	SDO1 yeast rescue	L929 necroptosis
NS(=O)(=O)c1ccc(CCNC(=O)CNS(=O)(=O)c2cccc(Br)c2)cc1	0	76	0	0	-	0
O=C(N/N=C/C=C\c1ccccc1[N+](=O)[O-])c1ccccn1	0	0	0	0	0	0
CCc1ccc(C(C(=O)NC2CCCCC2)N(C(=O)CNC(=O)c2ccco2)c2cccnc2)cc1 (stereo unspecified)	-	-	0	-	-	0
COc1ccc(OC)c(S(=O)(=O)Nc2ccc(O)c(Sc3ncn[nH]3)c2)c1	0	74.4	0	0	0	0
C=CCN=c1scc(C)n1/N=C/c1ccc(O)c(O)c1	0	77.2	0	0	-	0
CC(C)COc1ccc(C(=O)N2C(=O)c3ccc(N)cc3C2=O)cc1	-	-	0	-	-	0
Cc1c(C#N)c2ncn(Cc3ccccn3)c(=O)c2n1-c1ccccc1	0	0	0	0	0	0
COc1ccc2nc(NC(=O)CN3CCOCC3)sc2c1	0	0	0	0	0	0
CCCCNC(=O)c1cn(-c2ccc(OCC)cc2)c(=O)c2cc(OC)c(OC)cc12	0	0	0	0	0	0
COC(=O)c1ccccc1NC(=O)Nc1cc(C)ccn1	0	0	0	0	-	0
Nc1ccc(Cc2ccc(N)c(O)c2)cc1O	0	57	0	0	-	0
O=C(CNS(=O)(=O)c1ccccc1)NNC(=O)C(Cl)Cl	0	91.6	0	0	-	0
NS(=O)(=O)c1cccnc1Nc1c(Cl)cccc1Cl	0	58	0	52	0	0
Oc1cc2c(cc1O)[C@@H](c1ccccc1)CNCC2	0	66	0	0	0	0
O=P(O)(O)c1ccccc1OCCOCCOc1ccccc1P(=O)(O)O	0	72.2	0	0	0	0
NC(=O)c1ccc(Nc2nnc(-c3ccc(O)cc3)c3ccccc23)cc1	0	0	0	0	-	0
Cc1cc(C(=O)N/N=C/c2cccs2)no1	0	0	0	0	0	0
COc1ccccc1N1CCN(/N=C/c2ccc(O)c(O)c2)CC1	0	54	0	0	-	0
COc1cc(OC)cc(-c2nnc(SCC(=O)N3CCCCC3)o2)c1	0	0	0	0	0	0
COc1ccc(-c2nn(-c3ccccc3)cc2CN(C)CCn2ccnc2C)c(F)c1	-	-	0	-	-	0
CN=c1scc(-c2ccco2)n1/N=C/c1ccc(O)c(O)c1	0	67.4	0	0	-	0
Cc1ccc(S(=O)(=O)Nc2ccc(O)c(Sc3ncn[nH]3)c2)cc1	0	74.1	0	0	-	0
O=S(=O)(Nc1ccc(Cl)cc1)c1ccc(N2CCOCC2)c(NC(=S)NC2CC2)c1	0	0	0	0	-	0
COc1ccccc1NC(=O)Nc1ccncc1	0	0	0	0	-	0
O=[N+]([O-])c1ccc(Nc2ccc(Cl)cc2)nc1	0	0	81.1	0	-	0
SMILES	TNAP act hiacc	TNAP inh noacc	TNF death inh	TNAP inh hiacc	SDO1 yeast rescue	L929 necroptosis
O=C(COC(=O)c1ccc(CO)cc1)NCc1cccs1	0	0	0	0	0	0
CCc1nnc(NS(=O)(=O)c2ccc(N/C=C\C(=O)c3cccc4ccccc34)cc2)s1	0	0	0	0	0	0
C=CCNC(=O)/C(C#N)=C\c1cc(Cl)c(O)c(OCC)c1	0	0	0	0	0	0
CC1(C)C(=O)Nc2ccccc2N1C(=O)COc1cccnc1[N+](=O)[O-]	0	0	0	0	-	0
Cc1cc(C(=O)N/N=C/C=C/c2ccccc2)n[nH]1	-	-	0	-	-	0
COc1ccc(CN(C(=O)COc2ccccc2)c2ccccc2C(=O)O)cc1	-	-	0	-	-	0
C=CCSc1n[nH]c(-c2ccc(OCCC)cc2)n1	0	50.0	0	0	0	0
O=C(c1ccco1)n1nc(-c2ccc(Cl)cc2)nc1NCc1ccco1	0	0	0	0	0	0
C/C(=N\NC(=O)c1ccccc1O)C1C(=O)c2ccccc2C1=O	0	59.8	0	0	0	0
O=C(N/N=C/C=C/c1ccccc1[N+](=O)[O-])c1cc(-c2ccccc2)n[nH]1	0	64	0	0	0	0
O=[N+]([O-])c1ccc(Nc2ccccc2F)nc1	0	0	72.9	0	-	0
CCC(c1nnnn1C(C)(C)C)N1CCN(c2cc(Cl)ccc2C)CC1 (stereo unspecified)	0	0	0	0	0	0
N#C/C(=C\c1ccc(O)c(O)c1)C(=O)NCCCc1ccccc1	0	79.0	0	0	0	0
O=C(Nc1cccc(-c2csc(Nc3cccc(C(F)(F)F)c3)n2)c1)c1ccccc1	-	-	0	-	-	0
Cc1ccccc1NC(=S)N(Cc1ccccc1)Cc1cccs1	0	0	0	0	-	0
Cc1ccc(/C=C2\C(=O)Nc3ccccc32)o1	0	0	0	0	0	78
CCOc1ccc(S(=O)(=O)Nc2ccc(O)c(Sc3ncn[nH]3)c2)cc1	0	77.4	0	0	0	0
Cc1ccc(S(=O)(=O)CC(=O)Nc2ccc(Cl)cn2)cc1	0	0	0	0	-	0
COCCn1cnnc1SCC(=O)Nc1sccc1C(N)=O	0	0	0	0	-	0
CC(C)(C)c1cccc(C2(O)C(=O)c3ccccc3C2=O)c1O	-	-	0	-	-	0
CCOc1cc(C(c2c(C)[nH][nH]c2=O)c2c(C)[nH][nH]c2=O)ccc1OS(=O)(=O)c1ccccc1	0	0	0	62	0	0
CC(=O)/C(=C/c1ccccc1)C(=O)Nc1ccccc1C	0	0	0	0	-	0
Cc1cnc(NC(=O)C2(c3ccccc3)CC2)s1	0	0	63	0	-	0
Cc1nnc(SCC(=O)Nc2ccc(Cl)cn2)s1	0	0	0	0	0	0
Cc1ccc(C2SCCN2C(=O)c2ccc([N+](=O)[O-])cc2)cc1 (stereo unspecified)	0	0	51.1	0	0	0
Clc1cccc(-c2ccc(CNCCCN3CCOCC3)o2)c1	0	0	0	0	-	0
Cc1ccc(S(=O)(=O)Oc2ccc(C(c3c(C)[nH][nH]c3=O)c3c(C)[nH][nH]c3=O)cc2)cc1	0	0	0	61	0	0
Cn1ncc2c1ncn1nc(CCc3ccccc3)nc21	0	59.4	0	0	0	0
CCCCCCCC1CC(/C(C)=N/NC(N)=O)OC1=O (stereo unspecified)	0	0	0	0	0	-
